The source made the active and inactive calls. No cut-off for these calls is given here.
Experiments:
[1] = tested on: Rattus norvegicus; assay: Antiinflammatory activity in Wistar rat assessed as inhibition of carrageenan-induced paw swelling at 2 x 50 mg/kg, po administered 0.5 to 3 hrs prior to carrageenan challenge measured after 2.5 hrs by plethysmographic analysis relative to control; type: functional
How it was run: (§1)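 Female Wistar rats (in-house bred, 140–170 g; groups of four) were dosed orally twice, 3 and 0.5 h before a plantar injection of 0.1 mL 1% carrageenan in 0.9% saline into the right hind foot. Both feet were measured by mercury-displacement plethysmography 2.5 h later, and the right-minus-left difference was taken. Group mean % inhibition was calculated against ten concurrent saline-dosed controls, with significance at p < 0.02.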

[2] = Toxicity in po dosed mouse; type: organism-based; conditions: in vivo
[3] = tested on: Rattus norvegicus; assay: Antiinflammatory activity in Wistar rat assessed as inhibition of carrageenan-induced paw swelling at 2 x 100 mg/kg, po administered 0.5 to 3 hrs prior to carrageenan challenge measured after 2.5 hrs by plethysmographic analysis relative to control; type: functional; conditions: for inhibition in vivo at 100 mg/kg: Rattus norvegicus, Wistar; how it was run: as §1
[4] = tested on: Rattus norvegicus; assay: Antiinflammatory activity in Wistar rat assessed as inhibition of carrageenan-induced paw swelling at 100 mg/kg, po administered 0.5 to 3 hrs prior to carrageenan challenge measured after 2.5 hrs by plethysmographic analysis relative to control; type: functional
How it was run: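 Groups of four female Wistar rats (140–170 g) were dosed orally twice (2 × 50 or 2 × 100 mg/kg), at 3 and 0.5 h before plantar injection of 0.1 mL 1% carrageenan in 0.9% saline into the right hind foot. Right minus left foot volume was read by mercury-displacement plethysmograph at 2.5 h. Mean group swelling was expressed as % inhibition versus ten concurrent saline-dosed controls; significance p < 0.02.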

[5] = tested on: Canis familiaris; assay: Toxicity in dog at 150 mg/kg; type: organism-based, Canis lupus familiaris; design: dose 150 mg/kg; conditions: in vivo

SMILES: CC(C(=O)O)c1ccc(N2CCCCC2)cc1 (stereo unspecified)
- inhibition in vivo at 50 mg/kg [1]: 68%
- LD50 [2]: 800 mg/kg

SMILES: NCCc1ccc(N2CCCCC2)cc1.O=C(O)O
- inhibition (INH) [3]: 54%
- LD50 [2]: 800 mg/kg

SMILES: Cl.[2H]C([2H])(N)C(C)c1ccc(N2CCCCC2)cc1 (stereo unspecified)
- inhibition in vivo at 50 mg/kg [1]: 47%
- LD50 [2]: 600 mg/kg

SMILES: O=C(O)Cc1ccc(N2CCCCC2)cc1
- inhibition in vivo at 100 mg/kg [3]: 51%
- LD50 [2]: 800 mg/kg

SMILES: CC(C(=O)O)c1ccc(N2CCCCC2)c(Cl)c1 (stereo unspecified)
- inhibition in vivo at 100 mg/kg [3]: 53%
- LD50 [2]: 1200 mg/kg

SMILES: CN(CCc1ccc(N2CCCCC2)cc1)C(=O)C(F)(F)F.Cl
- inhibition in vivo at 100 mg/kg [3]: 38%
- LD50 [2]: 1600 mg/kg

SMILES: O=C(NCCc1ccc(N2CCCCC2)cc1)C(F)(F)F
- inhibition in vivo at 100 mg/kg [3]: 60%
- LD50 [2]: 1600 mg/kg

SMILES: CC(CNC(=O)C(F)(F)F)c1ccc(N2CCCCC2)cc1 (stereo unspecified)
- inhibition in vivo at 50 mg/kg [1]: 32%
- LD50 [2]: 600 mg/kg

SMILES: CC(N)Cc1ccc(N2CCCCC2)cc1.O=C(O)CCC(=O)O (stereo unspecified)
- inhibition in vivo at 50 mg/kg [1]: 33%
- LD50 [2]: 600 mg/kg

SMILES: CC(C)(CN)c1ccc(N2CCCCC2)cc1.O=C(O)CCC(=O)O
- inhibition in vivo at 50 mg/kg [1]: 34%
- LD50 [2]: 400 mg/kg

SMILES: Cl.NCCc1ccc(N2CCCCC2)cc1
- inhibition in vivo at 100 mg/kg ([3]; po): 55%
- LD50 [2]: 1200 mg/kg

SMILES: CC(C)c1ccc(N2CCCCC2)cc1.Cl
- inhibition in vivo at 50 mg/kg [1]: 30%
- LD50 [2]: 1200 mg/kg

SMILES: CC(CN)c1cccc(N2CCCCC2)c1 (stereo unspecified)
- inhibition ([3]; at 100 mg/kg): inactive
- LD50 [2]: 600 mg/kg

SMILES: NCCCCCCc1ccc(N2CCCCC2)cc1.O=C(O)CCC(=O)O
- inhibition in vivo at 100 mg/kg [3]: 57%
- LD50 [2]: 1200 mg/kg

SMILES: OCCc1ccc(N2CCCCC2)cc1
- inhibition in vivo at 100 mg/kg [3]: 51%
- LD50 [2]: 1200 mg/kg

SMILES: NCCCCc1ccc(N2CCCCC2)cc1.O=C(O)O
- inhibition in vivo at 100 mg/kg [3]: 54%
- LD50 [2]: 600 mg/kg

SMILES: CC(CO)c1ccc(N2CCCCC2)cc1 (stereo unspecified)
- inhibition in vivo at 100 mg/kg [3]: 71%
- LD50 [2]: 1600 mg/kg

SMILES: CCCCC1C(=O)N(c2ccccc2)N(c2ccccc2)C1=O [PHENYLBUTAZONE]
- inhibition in vivo at 100 mg/kg [3]: 50%

SMILES: NCC(C(=O)O)c1ccc(N2CCCCC2)cc1 (stereo unspecified)
- inhibition in vivo at 100 mg/kg [3]: 40%
- LD50 [2]: > 1600 mg/kg

SMILES: CNCCc1ccc(N2CCCCC2)cc1.O=C(O)CCC(=O)O
- inhibition in vivo at 50 mg/kg [1]: 33%
- LD50 [2]: 600 mg/kg

SMILES: O=C(Cc1ccc(N2CCCCC2)cc1)NCCc1ccc(N2CCCCC2)cc1
- inhibition in vivo at 100 mg/kg [3]: 22%
- LD50 [2]: 1600 mg/kg

SMILES: Cl.NCCc1ccc(N2CCCCC2)c(Cl)c1
- inhibition in vivo at 100 mg/kg [4]: 58%
- LD50 [2]: 800 mg/kg

SMILES: CC(C)(O)c1ccc(N2CCCCC2)cc1
- inhibition ([1]; at 50 mg/kg): inactive
- LD50 [2]: 600 mg/kg

SMILES: O=C(O)Cc1ccc(N2CCCCC2)c(Cl)c1
- inhibition in vivo at 100 mg/kg [3]: 43%
- LD50 [2]: 800 mg/kg

SMILES: C[C@]12CCC(=O)C=C1CC[C@@H]1[C@@H]2[C@@H](O)C[C@@]2(C)[C@H]1CC[C@]2(O)C(=O)CO [HYDROCORTISONE]
- inhibition in vivo at 50 mg/kg [1]: 35%

SMILES: CC(CN)c1ccc(N2CCCCC2)cc1.Cl (stereo unspecified)
- inhibition in vivo at 50 mg/kg [1]: 57%
- LD50 [2]: 600 mg/kg
- Activity [5]: Toxic

SMILES: CC(CN)c1ccc(N2CCCCC2)c(Cl)c1.Cl (stereo unspecified)
- inhibition in vivo at 50 mg/kg [1]: 39%
- LD50 [2]: 600 mg/kg

SMILES: NCCCCc1ccc(N2CCCCC2)c(Cl)c1.O=C(O)CCC(=O)O
- inhibition in vivo at 100 mg/kg [3]: 71%
- LD50 [2]: 1600 mg/kg

SMILES: Cl.NCCc1cccc(N2CCCCC2)c1
- inhibition in vivo at 50 mg/kg [1]: 39%
- LD50 [2]: 600 mg/kg

SMILES: CC(CN(C)C)c1ccc(N2CCCCC2)cc1.Cl (stereo unspecified)
- inhibition in vivo at 100 mg/kg [3]: 70%
- LD50 [2]: 600 mg/kg

SMILES: c1cc(N2CCCCC2)ccc1CCN1CCCCC1
- inhibition in vivo at 50 mg/kg [1]: 46%
- LD50 [2]: 400 mg/kg

Source: ChEMBL document CHEMBL3243965, “Potential antiinflammatory compounds. 1. Antiinflammatory phenylpiperidine derivatives” (J Med Chem, 1979)
